{"data": "Measured values pooled from the literature", "organism": "Plasmodium falciparum", "effect on": "parasite growth", "note": "Compare with care: the assays were run in different laboratories."}
{"SMILES": "COC1=CC(c2ccc[nH]2)=N/C1=C\\c1[nH]c(Cc2ccc(OC(F)(F)F)cc2)cc1Cc1ccc(OC(F)(F)F)cc1", "method": "SYBR Green", "strain": "D6", "time": "72 h", "notes": "blood stage", "IC50": "25.2 nM"}
{"SMILES": "CC[C@H](CC[C@@H](C)[C@H]1CC[C@H]2[C@@H]3CC=C4C[C@@H](O)CC[C@]4(C)[C@H]3CC[C@]12C)C(C)C", "method": "SYBR Green", "strain": "3D7", "time": "48 h", "notes": "blood stage", "IC50": "9.29 µg/mL"}
{"SMILES": "CCN(CC)CCCC(C)Nc1ccnc2cc(Cl)ccc12 (stereo not shown)", "strain": "NF54", "notes": "blood stage", "IC50": "11.7 nM"}
{"SMILES": "N=C(CC(O)c1nc2ccccc2c2ccccc12)Nc1ccc(F)cc1 (stereo not shown)", "method": "ELISA", "strain": "DD2", "time": "72 h", "notes": "drug-resistant strain, blood stage", "IC50": "89.2 nM"}
{"SMILES": "CCOC1=CC(c2ccc[nH]2)=N/C1=C\\c1cc(Cc2ccc(Cl)cc2)c(C)[nH]1", "method": "SYBR Green", "strain": "D6", "time": "72 h", "notes": "blood stage", "IC50": "4.92 nM"}
{"SMILES": "CCCCCCCCNC(C)C(O)c1ccc(SC(C)C)cc1 (stereo not shown)", "strain": "NF54", "notes": "blood stage", "IC50": "72.6 nM"}
{"SMILES": "CC1=C(C)/C(=C/c2cc(-c3ccc(OC(F)(F)F)cc3)c(C)[nH]2)N=C1c1ccc[nH]1", "method": "SYBR Green", "strain": "D6", "time": "72 h", "notes": "blood stage", "IC50": "> 2500 nM"}
{"SMILES": "CO[C@H]1C[C@H](O[C@@H]2/C(C)=C/C[C@@H]3C[C@@H](C[C@]4(CC[C@H](C)[C@@H](C5CCCCC5)O4)O3)OC(=O)[C@@H]3C=C(C)/C(=N/O)[C@H]4OC/C(=C\\C=C\\[C@@H]2C)[C@]43O)O[C@@H](C)[C@@H]1O", "method": "SYBR Green", "strain": "3D7", "notes": "blood stage", "IC50": "553 nM"}
{"SMILES": "COC1=CC(c2ccc[nH]2)=N/C1=C\\c1[nH]c(C(=O)O)cc1Cc1ccc(OC(F)(F)F)cc1", "method": "SYBR Green", "strain": "D6", "time": "72 h", "notes": "blood stage", "IC50": "> 2500 nM"}
{"SMILES": "N=C(CC(O)c1cc2cccnc2c2cccnc12)Nc1ccc(F)cc1 (stereo not shown)", "method": "ELISA", "strain": "3D7", "time": "72 h", "notes": "blood stage", "IC50": "3200 nM"}
{"SMILES": "CO[C@H]1/C=C/O[C@@]2(C)Oc3c(C)c(O)c4c(O)c(c(/C=N/N5CCN(C)CC5)c(O)c4c3C2=O)NC(=O)/C(C)=C\\C=C\\[C@H](C)[C@H](O)[C@@H](C)[C@@H](O)[C@@H](C)[C@H](OC(C)=O)[C@@H]1C", "strain": "NF54", "notes": "blood stage", "IC50": "900 nM"}
{"SMILES": "CC1=C(C)/C(=C/c2[nH]c(Cc3ccc(OC(F)(F)F)cc3)cc2Cc2ccc(OC(F)(F)F)cc2)N=C1c1ccc[nH]1", "method": "SYBR Green", "strain": "D6", "time": "72 h", "notes": "blood stage", "IC50": "1300 nM"}
{"SMILES": "CCN(CC)CCCC(C)Nc1ccnc2cc(Cl)ccc12 (stereo not shown)", "method": "ELISA", "strain": "3D7", "time": "72 h", "notes": "blood stage", "IC50": "3.3 nM"}
{"SMILES": "Cc1[nH]c(/C=C2\\N=C(c3ccc[nH]3)C3=C2OCCO3)cc1Cc1ccc(OC(F)(F)F)cc1", "method": "SYBR Green", "strain": "D6", "time": "72 h", "notes": "blood stage", "IC50": "30.3 nM"}
{"SMILES": "CC(C)(C)CC(C)(C)c1ccc(O)c(Cc2ccc(Cl)cc2Cl)c1", "strain": "NF54", "notes": "blood stage", "IC50": "16300 nM"}
{"SMILES": "N=C(CC(O)c1nc2cc(F)ccc2c2ccc(F)cc12)Nc1ccc(F)cc1 (stereo not shown)", "method": "ELISA", "strain": "3D7", "time": "72 h", "notes": "blood stage", "IC50": "407 nM"}
{"SMILES": "Cc1[nH]c(/C=C2\\N=C(c3ccc[nH]3)C=C2OCc2ccccc2)cc1Cc1ccc(OC(F)(F)F)cc1", "method": "SYBR Green", "strain": "D6", "time": "72 h", "notes": "blood stage", "IC50": "9.63 nM"}
{"SMILES": "Cc1ccc(N(c2ccc(NC(=O)CN(C)c3ccccc3N3CCCC3=O)cc2)C(C)C)cc1", "method": "SYBR Green", "strain": "DD2", "notes": "blood stage", "IC50": "2.74 nM"}
{"SMILES": "CO[C@H]1/C=C/O[C@@]2(C)Oc3c(C)c(O)c4c(O)c(c(/C=N/N5CCN(C6CCCC6)CC5)c(O)c4c3C2=O)NC(=O)/C(C)=C\\C=C\\[C@H](C)[C@H](O)[C@@H](C)[C@@H](O)[C@@H](C)[C@H](OC(C)=O)[C@@H]1C", "method": "SYBR Green", "strain": "3D7", "notes": "blood stage", "IC50": "238 nM"}
{"SMILES": "N=C(CC(O)c1nc2ccccc2c2ccc(Cl)cc12)Nc1ccc(F)cc1 (stereo not shown)", "method": "ELISA", "strain": "DD2", "time": "72 h", "notes": "drug-resistant strain, blood stage", "IC50": "49.9 nM"}
{"SMILES": "COc1ccc2cc1Oc1ccc(cc1)C[C@H]1c3c(cc4c(c3Oc3cc5c(cc3OC)CCN(C)[C@@H]5C2)OCO4)CCN1C", "strain": "NF54", "notes": "blood stage", "IC50": "188 nM"}
{"SMILES": "N=C(CC(O)c1nc2ccccc2c2ccc(Br)cc12)Nc1ccc(F)cc1 (stereo not shown)", "method": "ELISA", "strain": "3D7", "time": "72 h", "notes": "blood stage", "IC50": "19.5 nM"}
